Laboratory results: article PMC9817006 (Journal of psychopharmacology (Oxford, England), 2022)

Legend:
[1] = tested on: C57BL/6J mice; β2 WT and KO mice; assay: Body temperature; type: in vivo; conditions: 0.5 mg/kg s.c.
How it was run: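 Mixed-sex β2 WT and KO mice on a C57BL/6J background, 8/group, given saline or test compound 0.5 mg/kg s.c. Rectal temperature read by thermistor probe inserted 24 mm, just before and at set times after injection. Change from pre-treatment reading computed per mouse; room temperature 21–24°C.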

[2] = tested on: ICR mice; assay: Tail-flick test; type: in vivo
How it was run: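 ICR mice (6/group) injected s.c. with test compound (0.001, 0.01, 0.1, 0.5 mg/kg) or saline; tail-flick latency tested at 5, 10, 15, 30, 60 and 120 min. Pre-treatment control latency 2–4 sec; 10 sec cutoff. %MPE = (test−control)/(10−control)×100.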

Ic1cncc(OC[C@@H]2CCN2)c1 [5IA, 5-Iodo-A-85380]
Body temperature, time course (in words) ([1]; C57BL/6J mice, vs vehicle): significant reductions in body temperature in comparison to their vehicle controls at 15-, 30- and 60-min | Hypothermic effect in β2 KO vs WT mice (in words) ([1]; β2 WT and KO mice): significantly abolished in β2 KO mice | Antinociceptive response, tail-flick test ([2]; 0.001 mg/kg s.c., 5 min after injection): 2 ± 2 % MPE | Antinociceptive response, tail-flick test ([2]; 0.001 mg/kg s.c., 10 min after injection): 3 ± 1 % MPE | Antinociceptive response, tail-flick test ([2]; 0.001 mg/kg s.c., 15 min after injection): 3 ± 2 % MPE | Antinociceptive response, tail-flick test ([2]; 0.001 mg/kg s.c., 30 min after injection): 0 ± 0 % MPE | Antinociceptive response, tail-flick test ([2]; 0.001 mg/kg s.c., 60 min after injection): 1 ± 1 % MPE | Antinociceptive response, tail-flick test ([2]; 0.001 mg/kg s.c., 120 min after injection): 4 ± 2 % MPE | Antinociceptive response, tail-flick test ([2]; 0.01 mg/kg s.c., 5 min after injection): 1 ± 1 % MPE | Antinociceptive response, tail-flick test ([2]; 0.01 mg/kg s.c., 10 min after injection): 2 ± 1 % MPE | Antinociceptive response, tail-flick test ([2]; 0.01 mg/kg s.c., 15 min after injection): 2 ± 1 % MPE | Antinociceptive response, tail-flick test ([2]; 0.01 mg/kg s.c., 30 min after injection): 2 ± 2 % MPE | Antinociceptive response, tail-flick test ([2]; 0.01 mg/kg s.c., 60 min after injection): 1 ± 1 % MPE | Antinociceptive response, tail-flick test ([2]; 0.01 mg/kg s.c., 120 min after injection): 1 ± 1 % MPE | Antinociceptive response, tail-flick test ([2]; 0.1 mg/kg s.c., 5 min after injection): 0 ± 0 % MPE | Antinociceptive response, tail-flick test ([2]; 0.1 mg/kg s.c., 10 min after injection): 3 ± 1 % MPE | Antinociceptive response, tail-flick test ([2]; 0.1 mg/kg s.c., 15 min after injection): 3 ± 1 % MPE | Antinociceptive response, tail-flick test ([2]; 0.1 mg/kg s.c., 30 min after injection): 6 ± 4 % MPE | Antinociceptive response, tail-flick test ([2]; 0.1 mg/kg s.c., 60 min after injection): 3 ± 2 % MPE | Antinociceptive response, tail-flick test ([2]; 0.1 mg/kg s.c., 120 min after injection): 5 ± 2 % MPE | Antinociceptive response, tail-flick test ([2]; 0.5 mg/kg s.c., 5 min after injection): 10 ± 4 % MPE | Antinociceptive response, tail-flick test ([2]; 0.5 mg/kg s.c., 10 min after injection): 4 ± 3 % MPE | Antinociceptive response, tail-flick test ([2]; 0.5 mg/kg s.c., 15 min after injection): 11 ± 4 % MPE | Antinociceptive response, tail-flick test ([2]; 0.5 mg/kg s.c., 30 min after injection): 7 ± 4 % MPE | Antinociceptive response, tail-flick test ([2]; 0.5 mg/kg s.c., 60 min after injection): 6 ± 3 % MPE | Antinociceptive response, tail-flick test ([2]; 0.5 mg/kg s.c., 120 min after injection): 7 ± 3 % MPE | Effect on acute thermal antinociception, tail-flick test (in words) ([2]; 0.001-0.5 mg/kg s.c., 5-120 min, Dunnett's post hoc): no significant effects of dose at any of the observed time points
